Shown are actives, neighbours in structure and some others; about 4.6% of the full set was active somewhere.
OX1R antag-1: blocks the human orexin 1 receptor; O43613; CHO/OX1R cells, Fluo-8 calcium fluorescence, orexin A; inhibition, % at 5 µM; 0.43% of 330,000 active; AID 434989;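 active means inhibition above its plate's threshold, mean inhibition of all tested compounds on the plate plus 3 SD, cut at about 37% in these data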;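 further: 0% = orexin A challenge wells and 100% = SB-334867-A antagonist wells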
Target sequence (O43613 whole entry, looked up): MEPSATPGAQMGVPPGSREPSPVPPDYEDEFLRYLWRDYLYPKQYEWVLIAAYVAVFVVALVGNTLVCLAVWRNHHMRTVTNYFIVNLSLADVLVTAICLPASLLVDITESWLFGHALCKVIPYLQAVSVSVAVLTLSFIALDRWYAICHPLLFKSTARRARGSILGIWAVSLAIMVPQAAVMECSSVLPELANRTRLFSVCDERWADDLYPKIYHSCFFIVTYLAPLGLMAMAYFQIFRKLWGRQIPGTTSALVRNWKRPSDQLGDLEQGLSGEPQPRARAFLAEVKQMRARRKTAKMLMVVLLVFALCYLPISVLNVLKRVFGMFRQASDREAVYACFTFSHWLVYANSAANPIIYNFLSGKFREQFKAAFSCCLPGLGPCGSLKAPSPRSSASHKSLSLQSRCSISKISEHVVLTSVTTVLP
TAAR1 antagonist: human TAAR1 antagonism. CHO RD-HGA16 TAAR1, Fluo-8 calcium fluorescence, antagonist. inhibition, % at 3 µM. 1.5% of 360,000 active. AID 624466;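 active means inhibition above a per-plate cutoff, the mean inhibition of test compounds on that plate plus 3 SD, cut at about 49% in these data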;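 further: 0% = DMSO plus EC80 beta-PEA response and 100% = DMSO alone without agonist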
Target sequence (Q96RJ0 whole entry, looked up): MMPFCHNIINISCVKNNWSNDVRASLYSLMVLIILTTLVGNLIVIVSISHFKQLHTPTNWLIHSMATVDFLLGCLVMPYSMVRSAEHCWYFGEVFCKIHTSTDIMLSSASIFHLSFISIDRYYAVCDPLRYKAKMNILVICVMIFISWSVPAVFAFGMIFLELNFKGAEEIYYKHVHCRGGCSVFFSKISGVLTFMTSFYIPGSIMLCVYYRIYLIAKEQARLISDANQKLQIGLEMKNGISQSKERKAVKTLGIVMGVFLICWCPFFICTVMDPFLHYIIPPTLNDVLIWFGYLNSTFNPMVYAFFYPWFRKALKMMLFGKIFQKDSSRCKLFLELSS
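Test system: RD-HGA16 CHO cells with stable hTAAR1 and Gα16 / Probe or stimulus: EC80 β-phenethylamine stimulus / Times: seeding 17-24 h prior, 75-min 37 °C, 30-min RT dye loading / Detection: Fluo-8 calcium-sensitive fluorescence / Read-out basis: % inhibition scaled between DMSO and EC80 PEA controls / Repeats: singlicate, one well per test compound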
GPR7 antag: blocks human GPR7 receptor signaling. GPR7-expressing cells, fluorescence antagonist assay. inhibition, % at 4.4 µM. 1.1% of 290,000 active. AID 1861; in the data active means inhibition above about 16%, passing the limit was not always enough;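 further: cells stimulated with the agonist NPW; 0% = agonist with vehicle and 100% = vehicle without agonist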
CHO parental Ca: counter-screen for OX1R antagonists: effect in parental CHO cells | parental CHO-K1, ATP-induced calcium, Fluo-8 fluorescence | inhibition, % at 5.6 µM | 0.63% of 330,000 active;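 active means inhibition above that plate's mean sample inhibition plus 3 SD, cut at about 26% in these data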;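 further: 0% = ATP-challenged DMSO wells and 100% = DMSO wells without ATP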
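Material – parental CHO cells · Reagent – ATP stimulus · Compound – single nominal dose of 5.6 µM per compound · Detection – Fluo-8 fluorescence · Read-out basis – percent inhibition of calcium signal · Controls – ATP-challenged DMSO wells low, unchallenged DMSO wells high · Repeats – no replicates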
TAAR1 agonist: agonists of human TAAR1; AID 624467; CHO RD-HGA16 TAAR1, Fluo-8 calcium fluorescence; vehicle wells 0%, saturating PEA agonist 100%; 0.99% of 360,000 active; Q96RJ0; activation, % at 3 µM;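 active means activation above the mean activation of all test compounds in the run plus 3 SD, cut at about 38% in these data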
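Test system: RD-HGA16 (CHO) cells co-expressing Gα16 and hTAAR1 / Benchmarks: DMSO vehicle as 0%, PEA at EC100 as 100% / Repeats: no replicates (n 1) / Measure: % activation from peak over basal fluorescence ratio, DMSO-to-PEA scaled / Timing: 17-24 h plating, Fluo-8 75 min 37 °C, 30 min RT / Technique: kinetic Fluo-8 calcium fluorescence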
OX1R antag-2: blocks the human orexin 1 receptor | O43613 | OX1R-expressing cells, FRET antagonist read-out | inhibition, % at 6.6 µM | 1.8% of 330,000 active | AID 485270; in the data active means inhibition mostly above about 38%, no sharp cut-off; inactive means mostly below about 40%;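 further: 0% = agonist challenge alone and 100% = reference antagonist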
TAAR1 nonsel count: nonselective antagonism, TAAR1 counter-screen. shares compounds with TAAR1 antagonist. counterscreen cell line, calcium fluorescence, antagonist mode. inhibition, % at 3 µM. 77% of 2,400 active; in the data active means inhibition above about 22%;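 further: CHO-Ga16 host cells stimulated with ATP at an EC80 level; 0% = agonist EC80 plus vehicle and 100% = vehicle without agonist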
TAAR1 antag conf: human TAAR1 antagonism, confirmed. shares compounds with TAAR1 antagonist. TAAR1-expressing cells, fluorescence antagonist read-out. inhibition, % at 3 µM. 40% of 2,400 active. AID 651785; in the data active means inhibition above about 49%;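 further: CHO-Ga16 host cells challenged with agonist PEA near its EC80; 0% = agonist at EC80 plus vehicle and 100% = vehicle with no agonist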
Ga16 nonsel ag: counter-screen for TAAR1 antagonists: nonselective Ga16 agonists. Ga16-expressing cells, calcium fluorescence, agonist counterscreen. shares compounds with TAAR1 antagonist. 18% of 2,400 active. activation, % at 3 µM; in the data active means activation above about 12%;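 further: 0% = vehicle wells and 100% = saturating stimulus response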
TAAR1 ag count: TAAR1 agonism, antagonist counter-screen | shares compounds with TAAR1 antagonist | 2% of 2,400 active | activation, % at 3 µM | hTAAR1 cell line, fluorescence activation, agonist mode; in the data active means activation above about 37%;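 further: CHO cells stably expressing TAAR1 with calcium dye readout; 0% = DMSO vehicle and 100% = full agonist response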
* hit, by the source's call; . = no result shown.

SMILES	OX1R antag-1	TAAR1 antagonist	GPR7 antag	CHO parental Ca	TAAR1 agonist	OX1R antag-2	TAAR1 nonsel count	TAAR1 antag conf	Ga16 nonsel ag	TAAR1 ag count
c1ccc(CCc2cn(C[C@H]3CC[C@@H]([C@@H]4CC[C@H](Cn5cc(CCc6ccccc6)nn5)O4)O3)nn2)cc1	-21.6	56.9*	7.6	-5.9	26.4	16.7	31.8*	56.5*	12.9*	12.8
O=C1N/C(=C/c2ccc(Br)cc2)C(O)=C1C=NCc1ccccc1	-10.8	105.0*	-9.3	-10.5	-0.2	10.7	2.1	0.8	0.2	2.8
Cc1cc(/C=N/NC(N)=S)c(C)n1-c1ccc(Cl)cc1	-1.1	84.1*	-0.7	-1.4	4.7	8.5	2.5	82.7*	16.3*	17.7
N#C/C(=C\Nc1ccccc1O)c1nc2ccccc2o1	23.2	87.4*	0.9	18.2	8.9	37.3	48.2*	73.4*	10.3	13.4
C=CCN1C(c2ccc(Br)cc2)=CS/C1=C(\C#N)c1nnc(N2CCOCC2)n1-c1ccccc1	.	58.0*	.	.	6.8	.	23.7*	22.8	5.4	6.2
CN(c1ccccc1)S(=O)(=O)c1ccc(C(=O)NCc2ccc(F)cc2)cc1	15.0	63.9*	.	3.3	15.8	3.5	41.7*	58.3*	12.2*	10.4
CCN(CC(=O)Nc1cc(Cl)ccc1C)C(=O)CCOc1ccc(C)cc1	-36.8	-25.1	.	-21.5	-2.8	27.8	.	.	.	.
CSc1ccc(CCNC(=O)c2ccc(CS(=O)Cc3ccc(Cl)cc3)o2)cc1 (centres undefined)	-12.4	52.5*	13.9	-23.1	9.4	20.5	31.6*	42.6	11.1	8.2
O=C1c2ccccc2C(Nc2ccc3c(c2)OCCO3)N1c1ccc(Cl)cn1 (centres undefined)	-29.3	50.5*	-4.7	-10.7	2.1	20.0	23.4*	37.9	2.0	2.8
COc1ccccc1NC(=O)c1c[nH]c2ccccc12	-18.9	-7.5	-4.5	-10.9	-2.0	16.0	.	.	.	.
CCCCCCn1nc(C(=O)OCC(=O)c2c(N)n(C)c(=O)n(C)c2=O)c2ccccc2c1=O	-21.8	78.5*	4.7	-15.5	5.6	16.3	35.9*	53.2*	9.2	8.0
Cc1cccn2cc(CCNS(=O)(=O)c3ccc([N+](=O)[O-])cc3)nc12	-14.9	-3.3	-5.8	-4.9	1.1	26.1	.	.	.	.
Cn1c2ccccc2c(=O)c2ccc(C#Cc3ccc(N)cc3)cc21	0.2	38.0	-3.5	0.2	3.6	31.4	.	.	.	.
O=C(NCCN1CCOCC1)c1ccccc1Oc1ccccc1	-9.6	14.9	-3.8	1.4	13.1	8.5	.	.	.	.
CC1(c2nnc(-c3ccccc3)o2)CC(c2c(Cl)cccc2Cl)=NO1 (centres undefined)	-14.6	70.2*	.	-22.9	21.0	10.0	22.6*	53.2*	6.4	6.6
COc1cccc(CNC(=O)N2CCN(c3ccccc3Cl)CC2)c1	-22.2	49.4*	-16.1	-5.6	10.2	11.4	21.8*	36.0	7.1	8.8
O=C(CN1CCN(Cc2ccccc2)CC1)Nc1ccc([N+](=O)[O-])cc1C(=O)Nc1ccccc1F	-42.3	58.5*	-11.9	-23.8	15.7	18.9	29.4*	50.5*	7.2	13.1
O=C(NCc1ccccc1)C(c1ccc(F)cc1)N(Cc1cccs1)C(=O)c1cnccn1 (centres undefined)	-25.4	52.1*	-5.8	-20.2	15.7	14.8	31.4*	48.0	7.3	9.1
CC(C)NC(=S)NC(=O)/C=C/c1cccc2ccccc12	-4.5	41.0	7.7	-9.7	2.6	11.7	.	.	.	.
Cc1nc(-c2ccc(F)cc2)c(CC(=O)N2CCN(S(=O)(=O)c3ccccc3Br)CC2)s1	-35.9	13.1	-4.3	-25.2	0.6	29.2	.	.	.	.
CCOc1ccc(C(C(=O)NCC2CCCO2)N(Cc2ccccc2)C(=O)c2snc(C(N)=O)c2N)cc1 (centres undefined)	-23.3	57.0*	-6.0	-12.2	21.1	15.9	35.3*	56.7*	12.1*	17.8
C[C@@H]1CN([C@@H](C)CO)C(=O)c2c(c3ccccc3n2C)-c2ccccc2CO[C@H]1CN(C)C(=O)[C@H](Cc1ccccc1)N(C)C	.	-10.1	.	.	5.5	.	.	.	.	.
O=C(N[C@H](C(=O)N1CCC[C@H]1C(=O)NCCc1ccccc1Cl)c1ccccc1)C1CC1	.	11.6	.	.	37.1	.	.	.	.	.
COC(=O)c1ccc(COc2ccc(/C=C(\C#N)c3nc4ccccc4[nH]3)cc2OC)o1	-1.2	60.6*	-6.2	1.5	13.7	23.5	32.2*	45.0	6.6	7.4
CC(NC(=O)c1cc2c(=O)n(C)c3ccccc3c2n1C)c1ccc2c(c1)OCCO2 (centres undefined)	-24.6	59.0*	-6.9	-10.8	6.9	3.0	21.6*	33.9	4.2	2.6
SMILES	OX1R antag-1	TAAR1 antagonist	GPR7 antag	CHO parental Ca	TAAR1 agonist	OX1R antag-2	TAAR1 nonsel count	TAAR1 antag conf	Ga16 nonsel ag	TAAR1 ag count
COC(=O)c1ccc2[nH]c3cccc(/C(=C/c4ccccc4)c4ccccc4)c3c2c1	-13.1	-8.7	-18.4	-9.2	11.1	17.0	.	.	.	.
CC(C)[C@H](NC(=O)c1ccccc1)C(=O)OCC(=O)/C=C1/N(C)c2ccccc2C1(C)C	-10.9	71.5*	13.2	6.8	11.4	21.2	40.8*	55.4*	9.0	4.4
CN(C)S(=O)(=O)c1ccc(N2CCCC2)c(C(=O)NC2CCC(O)CC2)c1 (centres undefined)	-20.1	-9.7	.	-1.1	0.4	19.7	.	.	.	.
CN(Cc1ccccc1)C(=O)CCC1CCN(C(=O)c2ccccc2C(F)(F)F)CC1	-8.2	-4.2	2.3	-12.5	0.9	1.5	.	.	.	.
COC(=O)c1cn[nH]c1NC(=S)Nc1ccc(Cl)c(Cl)c1	11.8	9.9	5.4	12.9	12.9	20.5	.	.	.	.
NC(=O)c1nsc(C(=O)N(c2ccccc2F)C(C(=O)NCc2ccccc2)c2ccc(O)cc2)c1N (centres undefined)	-1.7	77.6*	-9.1	0.4	13.5	5.2	35.8*	47.8	10.3	13.7
COc1cc(C(=O)N/N=C/c2ccc(OC(=O)c3cccc(C)c3)cc2)ccc1O	.	79.5*	-17.2	.	15.2	.	39.5*	62.5*	12.6*	30.0
Cc1nn(-c2ccccc2)c(C)c1NC(=O)COC(=O)c1ccc(O)cc1O	.	75.6*	0.7	.	21.4	.	29.4*	55.2*	10.2	10.9
COc1ccccc1/C=C1\SC(=S)N(CCC(=O)N2CCCCC2CCO)C1=O (centres undefined)	-24.8	-6.5	-10.1	-37.3	7.7	0.2	.	.	.	.
CCOC(=O)C1=C(CC)Nc2ccccc2N=C1NC(=O)c1oc2ccccc2c1C	-11.2	73.9*	-12.7	-4.8	4.3	26.5	27.1*	52.9*	5.2	2.1
